In ChEMBL document CHEMBL1157057, “Iridoids and lignans from Valeriana jatamansi” (J Nat Prod, 2010):

Tests used:
Format in all cases: functional, cell-based
Bel-7402 = assay: Cytotoxicity against human Bel7402 cells after 24 hrs by MTT assay
Outline: (§1)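 Human cancer cell lines from ATCC were seeded at 3000 cells per well and dosed 24 h after seeding across a range of concentrations. After 24 h of compound exposure, MTT was added and incubation continued another 24 h. Viability was read as absorbance at 570 nm and IC50 calculated. Paclitaxel was the positive control.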

PC-3M = assay: (§2) Cytotoxicity against human PC3M cells after 24 hrs by MTT assay; outline: as §1
HCT-8 = assay: Cytotoxicity against human HCT8 cells after 24 hrs by MTT assay; outline: as §1
A549 = assay: Cytotoxicity against human A549 cells after 24 hrs by MTT assay; outline: as §1
[1] = as §2; conditions: PC-3M; outline: as §1

Compound	Activity (Bel-7402)	Activity (PC-3M)	Activity (HCT-8)	Activity (A549)	IC50 [1] [µM]	IC50 (HCT-8; HCT-8, 24 h) [µM]
C=C1[C@H]2O[C@@H](O)[C@H]3[C@@H]1C[C@H](O)[C@@]3(C)O2	Not toxic	Not toxic	Not toxic	Not toxic		
CO[C@H]1OC(=O)[C@H]2[C@@H]3C[C@H](O)[C@@]2(C)OC[C@H]13	Not toxic	Not toxic	Not toxic	Not toxic		
C=C(C=O)[C@H]1C[C@H](O)[C@@](C)(O)[C@H]1C(=O)OC	Not toxic	Not toxic	Not toxic	Not toxic		
C=C(CO)[C@H]1C[C@H](O)[C@@](C)(O)[C@H]1CO	Not toxic	Not toxic	Not toxic	Not toxic		
CO[C@@H]1O[C@]2(C)[C@@H](O)C[C@@H]3[C@H]1COC(=O)[C@@H]32	Not toxic	Not toxic	Not toxic	Not toxic		
C[C@@H]1COC(=O)[C@H]2[C@@H]1C[C@H](O)[C@@]2(C)O	Not toxic	Not toxic	Not toxic	Not toxic		
C=C(C=O)[C@@]1(O)C[C@H](OC(C)=O)C(CO)=C1C=O	Not toxic	Not toxic	Not toxic	Not toxic		
C=C1COC(=O)[C@H]2[C@@H]1C[C@H](O)[C@@]2(C)O	Not toxic	Not toxic	Not toxic	Not toxic		
COc1cc(C[C@H]2CO[C@H](c3ccc(O)c(OC)c3)[C@H]2COC(=O)CC(C)C)ccc1O [(+)-9'-ISOVALEROXYLARICIRESINOL]	Not toxic			Not toxic	8.1	5.3
C=C1[C@H]2OC(=O)[C@H]3[C@@H]1C[C@H](O)[C@@]3(C)O2	Not toxic	Not toxic	Not toxic	Not toxic		
C=C1CO[C@@]2(CO)C(CO)=CC[C@H]12	Not toxic	Not toxic	Not toxic	Not toxic		
C[C@]12O[C@@H]3OC(=O)[C@H]1[C@H](C[C@@H]2O)[C@H]3CO	Not toxic	Not toxic	Not toxic	Not toxic		
C=C1[C@H]2OC[C@H]3[C@@H]1C[C@H](O)[C@@]3(C)O2	Not toxic	Not toxic	Not toxic	Not toxic		
C[C@H]1COC(=O)[C@H]2[C@@H]1C[C@H](O)[C@@]2(C)O	Not toxic	Not toxic	Not toxic	Not toxic		
